Reference: ChEMBL document CHEMBL5058577, “EUbOPEN Chemogenomics Library 2 (Multiplex)” (2022)

Test system: U2OS
Assay: Multiplex assay against U2OS
Type: toxicity, cell-based
Conditions: human
Procedure, shortened: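 At seeding, live cells were stained with Hoechst33342, BioTracker Green Microtubule Cytoskeleton Dye, MitoTracker Red and Annexin V Alexa Fluor 680. After compound addition they were imaged on a CQ1 microscope at 37°C and 5% CO2, and CellPathfinder machine-learning gating sorted them into Hoechst high-intensity objects or normal cells, with normal cells further split into healthy, pyknosed or fragmented nuclei and pyknosed cells into mitotic or apoptotic. Tubulin, mitochondrial-mass and membrane-permeability phenotypes are given as per cents of cells with healthy nuclei.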

[1] = 12 h, 1 µM, compound concentration 1 uM, replicate 1
[2] = 12 h, 1 µM, compound concentration 1 uM, replicate 2
[3] = 12 h, 10 µM, compound concentration 10 uM, replicate 1
[4] = 12 h, 10 µM, compound concentration 10 uM, replicate 2
[5] = 24 h, 1 µM, compound concentration 1 uM, replicate 1
[6] = 24 h, 1 µM, compound concentration 1 uM, replicate 2
[7] = 24 h, 10 µM, compound concentration 10 uM, replicate 1
[8] = 24 h, 10 µM, compound concentration 10 uM, replicate 2
[9] = 48 h, 1 µM, compound concentration 1 uM, replicate 1
[10] = 48 h, 1 µM, compound concentration 1 uM, replicate 2
[11] = 48 h, 10 µM, compound concentration 10 uM, replicate 1
[12] = 48 h, 10 µM, compound concentration 10 uM, replicate 2

CCOc1c2c(c(OCC)c3ncccc13)CN(c1ccc(CS(=O)(=O)NC(=O)Cc3ccccc3OC)cc1C)C2=O
Population Apoptotic (%) [1]: 64%
Population Fragmented Nuclei (%) [1]: 22%
Population Healthy Nuclei (%) [1]: 70%
Population Hoechst High Intensity Objects (%) [1]: 2%
Population Membrane Permeable-Phenotype (%) [1]: 7%
Population Mitochondria Different-Phenotype (%) [1]: 3%
Population Mitotic Cells (%) [1]: 35%
Population Normal (%) [1]: 97%
Population Pyknosed Nuclei (%) [1]: 7%
Population Tubulin-Different-Phenotype (%) [1]: 2%
Total Cell Count [1]: 189
Population Apoptotic (%) [2]: 100%
Population Fragmented Nuclei (%) [2]: 13%
Population Healthy Nuclei (%) [2]: 82%
Population Hoechst High Intensity Objects (%) [2]: 1%
Population Membrane Permeable-Phenotype (%) [2]: 9%
Population Mitotic Cells (%) [2]: 0%
Population Normal (%) [2]: 98%
Population Pyknosed Nuclei (%) [2]: 4%
Population Tubulin-Different-Phenotype (%) [2]: 6%
Total Cell Count [2]: 93
Population Apoptotic (%) [3]: 81%
Population Fragmented Nuclei (%) [3]: 30%
Population Healthy Nuclei (%) [3]: 63%
Population Hoechst High Intensity Objects (%) [3]: 2%
Population Membrane Permeable-Phenotype (%) [3]: 5%
Population Mitochondria Different-Phenotype (%) [3]: 3%
Population Mitotic Cells (%) [3]: 18%
Population Normal (%) [3]: 97%
Population Pyknosed Nuclei (%) [3]: 6%
Population Tubulin-Different-Phenotype (%) [3]: 2%
Total Cell Count [3]: 248
Population Apoptotic (%) [4]: 80%
Population Fragmented Nuclei (%) [4]: 21%
Population Healthy Nuclei (%) [4]: 75%
Population Membrane Permeable-Phenotype (%) [4]: 8%
Population Mitochondria Different-Phenotype (%) [4]: 6%
Population Mitotic Cells (%) [4]: 20%
Population Pyknosed Nuclei (%) [4]: 3%
Population Tubulin-Different-Phenotype (%) [4]: 3%
Total Cell Count [4]: 136
Population Apoptotic (%) [5]: 80%
Population Fragmented Nuclei (%) [5]: 21%
Population Healthy Nuclei (%) [5]: 71%
Population Hoechst High Intensity Objects (%) [5]: 3%
Population Membrane Permeable-Phenotype (%) [5]: 4%
Population Mitochondria Different-Phenotype (%) [5]: 0%
Population Mitotic Cells (%) [5]: 20%
Population Normal (%) [5]: 96%
Population Pyknosed Nuclei (%) [5]: 6%
Population Tubulin-Different-Phenotype (%) [5]: 1%
Total Cell Count [5]: 235
Population Apoptotic (%) [6]: 100%
Population Fragmented Nuclei (%) [6]: 19%
Population Healthy Nuclei (%) [6]: 76%
Population Hoechst High Intensity Objects (%) [6]: 1%
Population Membrane Permeable-Phenotype (%) [6]: 7%
Population Mitochondria Different-Phenotype (%) [6]: 4%
Population Mitotic Cells (%) [6]: 0%
Population Normal (%) [6]: 98%
Population Pyknosed Nuclei (%) [6]: 4%
Population Tubulin-Different-Phenotype (%) [6]: 4%
Total Cell Count [6]: 125
Population Apoptotic (%) [7]: 76%
Population Fragmented Nuclei (%) [7]: 27%
Population Healthy Nuclei (%) [7]: 61%
Population Hoechst High Intensity Objects (%) [7]: 3%
Population Membrane Permeable-Phenotype (%) [7]: 6%
Population Mitochondria Different-Phenotype (%) [7]: 2%
Population Mitotic Cells (%) [7]: 23%
Population Normal (%) [7]: 96%
Population Pyknosed Nuclei (%) [7]: 10%
Population Tubulin-Different-Phenotype (%) [7]: 1%
Total Cell Count [7]: 285
Population Apoptotic (%) [8]: 100%
Population Fragmented Nuclei (%) [8]: 17%
Population Healthy Nuclei (%) [8]: 76%
Population Hoechst High Intensity Objects (%) [8]: 0%
Population Mitotic Cells (%) [8]: 0%
Population Normal (%) [8]: 99%
Population Pyknosed Nuclei (%) [8]: 5%
Population Tubulin-Different-Phenotype (%) [8]: 5%
Total Cell Count [8]: 152
Population Apoptotic (%) [9]: 85%
Population Fragmented Nuclei (%) [9]: 19%
Population Healthy Nuclei (%) [9]: 74%
Population Hoechst High Intensity Objects (%) [9]: 2%
Population Membrane Permeable-Phenotype (%) [9]: 3%
Population Mitochondria Different-Phenotype (%) [9]: 1%
Population Mitotic Cells (%) [9]: 15%
Population Normal (%) [9]: 97%
Population Pyknosed Nuclei (%) [9]: 5%
Population Tubulin-Different-Phenotype (%) [9]: 2%
Total Cell Count [9]: 344
Population Apoptotic (%) [10]: 100%
Population Fragmented Nuclei (%) [10]: 17%
Population Healthy Nuclei (%) [10]: 79%
Population Hoechst High Intensity Objects (%) [10]: 4%
Population Membrane Permeable-Phenotype (%) [10]: 7%
Population Mitochondria Different-Phenotype (%) [10]: 3%
Population Mitotic Cells (%) [10]: 0%
Population Normal (%) [10]: 95%
Population Pyknosed Nuclei (%) [10]: 2%
Population Tubulin-Different-Phenotype (%) [10]: 5%
Total Cell Count [10]: 167
Population Apoptotic (%) [11]: 91%
Population Fragmented Nuclei (%) [11]: 19%
Population Healthy Nuclei (%) [11]: 71%
Population Hoechst High Intensity Objects (%) [11]: 2%
Population Membrane Permeable-Phenotype (%) [11]: 5%
Population Mitochondria Different-Phenotype (%) [11]: 1%
Population Mitotic Cells (%) [11]: 8%
Population Normal (%) [11]: 97%
Population Pyknosed Nuclei (%) [11]: 9%
Population Tubulin-Different-Phenotype (%) [11]: 2%
Total Cell Count [11]: 385
Population Apoptotic (%) [12]: 100%
Population Fragmented Nuclei (%) [12]: 18%
Population Healthy Nuclei (%) [12]: 74%
Population Membrane Permeable-Phenotype (%) [12]: 8%
Population Mitochondria Different-Phenotype (%) [12]: 4%
Population Mitotic Cells (%) [12]: 0%
Population Pyknosed Nuclei (%) [12]: 6%
Population Tubulin-Different-Phenotype (%) [12]: 3%
Total Cell Count [12]: 236
